≈ marks a conversion by molar mass, not a printed value. Calls of active or inactive are those of the source. The rule behind the calls is not given here. Square brackets hold non-standard residues; d marks the D form. Peptide text beside a SMILES is read from it.
What was measured:
[1] = test system: Staphylococcus aureus; test: Bactericidal activity against methicillin resistant Staphylococcus aureus BAA 2313 assessed as inhibition of bacterial growth at MIC concentration incubated for 48 hrs by broth microdilution assay; format: functional, organism-based
Procedure, shortened: (§1)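 Plates were incubated 48 h at 37 °C and examined for colonies. A fidaxomicin-treated culture at 1 µM served as the control.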

[2] = test system: Salmonella enterica; test: Antibacterial activity against Salmonella enterica ATCC 13314 assessed as inhibition of bacterial growth incubated for 24 hrs by absorbance based microplate reader analysis; format: functional
Procedure, shortened: (§2)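 Broth microdilution. An overnight single-colony culture in recommended broth was diluted 1:10 000, and peptide serial dilutions in DMSO were added (4 µL into 196 µL). Plates incubated 24 h at 37 °C, aerobic or anaerobic as required, then OD600 read. Inhibition was calculated against pathogen-only and blank wells.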

[3] = test system: Enterococcus faecium; test: Antibacterial activity against vancomycin resistant Enterococcus faecium BAA 2317 assessed as inhibition of bacterial growth incubated for 24 hrs by absorbance based microplate reader analysis; format: functional
Procedure, shortened: (§3)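 Broth microdilution. A single colony was grown 24 h in its recommended broth, then diluted 1:10 000 in the same medium. Peptide serial dilutions were added from DMSO stock at 4 µL per 196 µL inoculated medium. Plates were incubated aerobically or anaerobically as each pathogen requires, at 37 °C for 24 h, and OD600 was read. MIC was the lowest concentration giving 100% growth inhibition. Duplicate wells; assay repeated five times independently.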

[4] = test system: Listeria monocytogenes; test: Bactericidal activity against Listeria monocytogenes ATCC 15313 assessed as inhibition of bacterial growth at MIC concentration incubated for 48 hrs by broth microdilution assay; format: functional, organism-based
Procedure, shortened: (§4)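 From broth-microdilution wells showing no growth, 10 µL was spotted onto agar and incubated 48 h at 37 °C. Plates were inspected for colonies. Fidaxomicin at 1 µM served as control.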

[5] = test system: Enterococcus faecium; test: Bactericidal activity against vancomycin resistant Enterococcus faecium BAA 2317 assessed as inhibition of bacterial growth at MIC concentration incubated for 48 hrs by broth microdilution assay; format: functional, organism-based; procedure, shortened: as §1
[6] = test system: Caco-2; test: Anti-inflammatory activity in human Caco-2 cells infected with Clostridium difficile ATCC 43602 assessed as reduction in IL-8 level at MIC concentration by ELISA relative to control; format: functional; set-up: scale not given: the % may be the effect or the level left
Procedure, shortened: (§5)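 Caco-2 cells grown in DMEM + 10% FBS, 37 °C, 5% CO2, to 90% confluence, then seeded 30 000 cells/well and held 24 h. C. difficile was grown overnight anaerobically in meat broth, washed in PBS, and 1 µL of 0.5 OD600 culture added per 300 µL medium. […] Cytokine in supernatant measured by ELISA; three independent replicates.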

[7] = test system: Escherichia coli; test: Bactericidal activity against Escherichia coli ATCC 33694 assessed as inhibition of bacterial growth at MIC concentration incubated for 48 hrs by broth microdilution assay; format: functional, organism-based; procedure, shortened: as §4
[8] = test system: Pseudomonas aeruginosa; test: Bactericidal activity against Pseudomonas aeruginosa BAA 1744 assessed as inhibition of bacterial growth at MIC concentration incubated for 48 hrs by broth microdilution assay; format: functional, organism-based; procedure, shortened: as §4
[9] = test system: Staphylococcus aureus; test: Antibacterial activity against methicillin resistant Staphylococcus aureus BAA 2313 assessed as inhibition of bacterial growth incubated for 24 hrs by absorbance based microplate reader analysis; format: functional
Procedure, shortened: as §3, with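 “read.” for “read. MIC was the lowest concentration giving 100% growth inhibition.”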

[10] = test system: Staphylococcus aureus; test: Bactericidal activity against Staphylococcus aureus ATCC 25923 assessed as inhibition of bacterial growth at MIC concentration incubated for 48 hrs by broth microdilution assay; format: functional, organism-based; procedure, shortened: as §4
[11] = Retention time of compound by RP-HPLC analysis; format: physicochemical
Procedure, shortened: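 Analytical reversed-phase HPLC.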

[12] = test system: Salmonella enterica; test: Bactericidal activity against Salmonella enterica ATCC 13314 assessed as inhibition of bacterial growth at MIC concentration incubated for 48 hrs by broth microdilution assay; format: functional, organism-based; procedure, shortened: as §4
[13] = test system: Clostridioides difficile; test: Bactericidal activity against Clostridium difficile ATCC 43602 assessed as inhibition of bacterial growth at MIC concentration incubated for 48 hrs by broth microdilution assay; format: functional, organism-based; procedure, shortened: as §4
[14] = test system: Staphylococcus aureus; test: Induction of morphological changes in Staphylococcus aureus ATCC 25923 assessed as extracellular protrusions by measuring fragments of lysed cell wall at MIC concentration by transmission electron microscopic analysis; format: functional, organism-based
Procedure, shortened: (§6)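 Cells were pelleted at 4 °C, washed in 0.1 M PBS pH 7.2, and fixed overnight (4% formaldehyde, 1.25% glutaraldehyde, ruthenium red). Post-fixed in 1% OsO4, dehydrated through ethanol, embedded in epoxy resin and imaged by TEM.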

[15] = test system: Staphylococcus aureus; test: Induction of morphological changes in Staphylococcus aureus ATCC 25923 assessed as leakage of intracellular content at MIC concentration by transmission electron microscopic analysis; format: functional, organism-based; procedure, shortened: as §6
[16] = test system: Staphylococcus aureus; test: Induction of morphological changes in Staphylococcus aureus ATCC 25923 assessed as cell damage at MIC concentration by transmission electron microscopic analysis; format: functional, organism-based; procedure, shortened: as §6
[17] = test system: Staphylococcus aureus; test: Antibacterial activity against Staphylococcus aureus ATCC 25923 assessed as reduction in colony forming units at MIC concentration measured after 2 hrs by time-kill kinetic analysis; format: functional
Procedure, shortened: (§7)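 Samples (5 µL) taken at 0, 1, 2, 4, 6, 12, 18 and 24 h, tenfold diluted in 0.85% NaCl, and plated on TSA overnight at 37 °C for CFU counts. Two independent duplicates.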

[18] = test system: Staphylococcus aureus; test: Antibacterial activity against Staphylococcus aureus ATCC 25923 assessed as reduction in surviving bacteria at MIC concentration measured within 6 hrs by time-kill kinetic analysis; format: functional; procedure, shortened: as §7
[19] = test system: Staphylococcus aureus; test: Induction of morphological changes in Staphylococcus aureus ATCC 25923 assessed as appearance of detached fragments at MIC concentration by transmission electron microscopic analysis; format: functional, organism-based; procedure, shortened: as §6
[20] = test system: Staphylococcus aureus; test: Antibacterial activity against Staphylococcus aureus ATCC 25923 assessed as reduction in bacterial growth at MIC concentration measured after 24 hrs by time-kill kinetic analysis; format: functional, organism-based; procedure, shortened: as §7
[21] = test system: Staphylococcus aureus; test: Induction of morphological changes in Staphylococcus aureus ATCC 25923 assessed as detachment of pieces from cell wall at MIC concentration by transmission electron microscopic analysis; format: functional, organism-based; procedure, shortened: as §6
[22] = test system: Caco-2; test: Anti-inflammatory activity in human Caco-2 cells infected with Clostridium difficile ATCC 43602 assessed as reduction in TNFalpha level at MIC concentration by ELISA relative to control; format: functional; set-up: scale not given: the % may be the effect or the level left; procedure, shortened: as §5
[23] = test system: Staphylococcus aureus; test: Induction of morphological changes in Staphylococcus aureus ATCC 25923 assessed as deformation of cells at MIC concentration by transmission electron microscopic analysis; format: functional, organism-based; procedure, shortened: as §6
[24] = test system: Staphylococcus aureus; test: Induction of morphological changes in Staphylococcus aureus ATCC 25923 assessed as cell wall lysis at MIC concentration by transmission electron microscopic analysis; format: functional, organism-based; procedure, shortened: as §6
[25] = test system: Pseudomonas aeruginosa; test: Antibacterial activity against Pseudomonas aeruginosa BAA 1744 assessed as inhibition of bacterial growth incubated for 24 hrs by absorbance based microplate reader analysis; format: functional; details: read-out: MIC100; procedure, shortened: as §2
[26] = test system: Clostridioides difficile; test: Antibacterial activity against Clostridium difficile ATCC 43602 assessed as inhibition of bacterial growth incubated for 24 hrs by absorbance based microplate reader analysis; format: functional; details: read-out: MIC100
[27] = test system: Staphylococcus aureus; test: Induction of morphological changes in Staphylococcus aureus ATCC 25923 assessed as disintegration of cells at MIC concentration by transmission electron microscopic analysis; format: functional, organism-based; procedure, shortened: as §6
[28] = test system: Staphylococcus aureus; test: Antibacterial activity against Staphylococcus aureus ATCC 25923 assessed as reduction in surviving bacteria at MIC concentration measured after 12 hrs by time-kill kinetic analysis; format: functional; procedure, shortened: as §7
[29] = test system: Staphylococcus aureus; test: Induction of morphological changes in Staphylococcus aureus ATCC 25923 assessed as fragmentation of intracellular content at MIC concentration by transmission electron microscopic analysis; format: functional, organism-based; procedure, shortened: as §6

Molecule	Activity [1]	Activity [2]	Activity [4]	Activity [5]	Activity [7]	Activity [8]	Activity [10]	Retention_time [11]	Activity [12]	Activity [13]	Activity [15]	Activity [17]	Activity [20]	further results
H-SGGIGPLVIP-NH2	Active	inactive	Active	Active	Active	Active	Active	13.82 min	Active	Active	–	–	–	Activity [3]: inactive; Activity [6]: 6%; Activity [9]: inactive
CC[C@H](C)[C@@H]1NC(=O)CNC(=O)CNC(=O)[C@H](CO)NC(=O)[C@H]([C@@H](C)CC)NC(=O)[C@H](CCCCN)NC(=O)[C@H](CO)NC(=O)[C@H](CC(C)C)NC(=O)[C@@H](C(C)C)NC(=O)[C@@H]2CCCN2C(=O)[C@H]([C@@H](C)CC)NC(=O)[C@H](C(C)C)NC(=O)[C@H](CC(C)C)NC(=O)[C@@H]2CCCN2C(=O)CNC1=O (cyclo(LSKISGGIGPLVIP[dV]))	Active	inactive	Active	Active	Active	Active	Active	17.76 min	Active	Active	Active	3 log10CFU/ml	Active	MIC ([3]; read-out: MIC100): 1.5 µM (≈ 2.15 µg/mL); Activity [14]: Active; Activity [16]: Active; Activity [18]: 5 log10CFU/ml; Activity [19]: Active
H-LSKISGGIGPLVIPV-NH2	Active	inactive	Active	Active	Active	Active	Active	14.51 min	Active	Active	Active	2 log10CFU/ml	Active	Activity [21]: Active; Activity [22]: 10%; Activity [23]: Active; Activity [24]: Active; MIC [25]: 9.3 µM; MIC [26]: 0.9 µM; Activity [27]: Active; Activity [28]: 5 log10CFU/ml; Activity [29]: Active

Reference: ChEMBL document CHEMBL6177914, “Human microbiome derived synthetic antimicrobial peptides with activity against Gram-negative, Gram-positive, and antibiotic resistant bacteria” (RSC Med Chem, 2025)
